Hits are enriched below; roughly 3.1% of the tested compounds scored in any of these assays.
ABHD5-PLIN5 inh = ABHD5-PLIN5 interaction inhibitors, primary screen, cell lysate, split luciferase complementation, luminescence | Perilipin-5 (Homo sapiens) + 1-acylglycerol-3-phosphate O-acyltransferase ABHD5 (Homo … | Split G. princeps luciferase complementation, 4 h | inhibition, % at 4 µM | 360,000 tested, 0.78% active | AID 602281, 2012;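 active = inhibition above the mean inhibition across every tested compound plus 3 SD, cut at about 22% in these data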;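 also: 0% = DMSO only wells and the 100% control is not disclosed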
Target sequence (Q00G26 whole entry, looked up): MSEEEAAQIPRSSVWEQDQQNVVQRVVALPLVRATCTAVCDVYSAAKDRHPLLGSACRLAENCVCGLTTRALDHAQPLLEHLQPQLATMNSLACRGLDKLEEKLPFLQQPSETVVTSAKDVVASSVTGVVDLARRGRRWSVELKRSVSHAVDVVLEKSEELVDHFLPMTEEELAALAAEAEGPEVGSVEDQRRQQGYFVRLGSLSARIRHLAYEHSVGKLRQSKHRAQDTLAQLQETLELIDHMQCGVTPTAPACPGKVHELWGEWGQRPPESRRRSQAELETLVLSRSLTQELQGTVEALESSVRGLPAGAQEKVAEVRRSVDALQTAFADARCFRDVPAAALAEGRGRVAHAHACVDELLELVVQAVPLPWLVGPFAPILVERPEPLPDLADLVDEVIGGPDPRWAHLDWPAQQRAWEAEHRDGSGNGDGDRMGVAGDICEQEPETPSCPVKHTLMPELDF
Target sequence (Q8WTS1 whole entry, looked up): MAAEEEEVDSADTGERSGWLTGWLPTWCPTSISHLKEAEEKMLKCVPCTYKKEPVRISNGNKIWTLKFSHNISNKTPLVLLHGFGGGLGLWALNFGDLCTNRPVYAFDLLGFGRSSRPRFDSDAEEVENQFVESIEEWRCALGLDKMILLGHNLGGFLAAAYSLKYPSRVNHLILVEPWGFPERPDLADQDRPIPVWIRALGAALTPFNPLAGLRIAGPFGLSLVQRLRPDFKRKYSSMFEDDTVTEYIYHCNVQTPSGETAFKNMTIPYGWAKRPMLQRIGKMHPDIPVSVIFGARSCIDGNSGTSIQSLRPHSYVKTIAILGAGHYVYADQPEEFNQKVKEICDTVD
RBBP9 inhibitor = human RBBP9 inhibitors, primary screen, biochemical, fluorescence polarization, FP-Rh probe, HTS; recombinant RBBP9; inhibition, % at 7.94 µM; AID 1515, 2009; 220,000 tested, 0.2% active;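 active = inhibition above the campaign mean of all tested compounds plus 3 SD, cut at about 14% in these data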;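 also: plate controls were DMSO wells with RBBP9 for no effect and wells lacking RBBP9 protein for full effect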
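System: RBBP9 protein / Quantity: 2.5 µM RBBP9 dispensing solution, before mixing / Also added: Serine-hydrolase probe FP-Rh, 375 nM pre-mixing / Dosing: 7.94 µM single dose, 0.794% DMSO / Timing: enzyme-compound preincubation 30 min, then probe labeling 45 min, 25 °C / Signal: FP readout at 525/598 nm / Controls: DMSO-treated enzyme wells and wells lacking RBBP9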
MBD2 DNA inh = inhibitors of MBD2 binding to methylated DNA, primary screen, biochemical, TR-FRET, DNA-binding domain, human; Methyl-CpG-binding domain protein 2 (Homo sapiens), Q9UBB5; MBD2 binding to methylated oligonucleotide; inhibition, % at 4.4 µM; 370,000 tested, 0.31% active; in the data active = inhibition above about 13%
LEDGF integ inh = blockers of LEDGF/p75-dependent integrase strand transfer – biochemical, TR-FRET, high throughput, primary screen; TR-FRET IN-LEDGF/p75 DNA integration, Eu/Cy5; inhibition, % at 3.7 µM; 370,000 tested, 0.64% active; AID 743269, 2014;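 active = inhibition above the screen-wide mean plus 3 SD, cut at about 13% in these data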;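 also: signal is the Cy5 over europium emission ratio at 671 and 618 nm; 0% = plate median of compound wells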
PRMT1 inh = PRMT1 methyltransferase inhibitors, primary screen, biochemical, fluorescence polarization; recombinant PRMT1, activity-based probe fluorescence polarization; 370,000 tested, 1.3% active; inhibition, % at 2.79 µM;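 active = inhibition above about 21% made by adding two undisclosed values, limit read from the data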
UHRF1 MBD2 ctr = UHRF1 methylated DNA binding inhibitors, primary screen, counter-screen for MBD2 inhibitor project, biochemical, TR-FRET, human UHRF1, single concentration; E3 ubiquitin-protein ligase UHRF1 (Homo sapiens), Q96T88; UHRF1 binding to methylated oligo; inhibition, % at 4.4 µM; 370,000 tested, 0.75% active; AID 687016, 2013;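 also: UHRF1 SRA domain binding a hemimethylated CpG hairpin DNA probe; 0% = median of test compound wells and 100% = reference inhibitor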
UHRF1 DNA bind = UHRF1 methylated DNA binding inhibitors, counter-screen for MBD2 inhibitor project, biochemical, TR-FRET, human UHRF1. UHRF1 binding to methylated oligonucleotide. 1,000 tested, 25% active. shares compounds with MBD2 DNA inh. inhibition, % at 4.4 µM;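 also: UHRF1 SRA domain binding a labeled hemimethylated CpG hairpin DNA; 0% = vehicle only and 100% = reference inhibitor with vehicle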
MBD2 confirm = inhibitors of MBD2 binding to methylated DNA, confirmation, biochemical, TR-FRET, DNA-binding domain, human; AID 720531, 2013; shares compounds with MBD2 DNA inh; 1,000 tested, 26% active; inhibition, % at 4.4 µM; TR-FRET MBD2-DBD binding to methylated oligonucleotide; in the data active = inhibition above about 14%
* = called active by the depositor; . = no result shown. Rule as the data show it, unless noted: active = inhibition above about 21%; inactive = the rest.

SMILES | ABHD5-PLIN5 inh | RBBP9 inhibitor | MBD2 DNA inh | LEDGF integ inh | PRMT1 inh | UHRF1 MBD2 ctr | UHRF1 DNA bind | MBD2 confirm
CCCCN1C[C@@H](COCc2ccccc2)Oc2cc(F)ccc2S1(=O)=O | . | . | 0 | -3 | -5 | 5 | . | .
CC(C)(C)Nc1scc(-c2ccccc2)[n+]1-c1ccccc1 | 0 | -5 | 18* | 0 | -3 | 5 | 8 | 3
COc1ccc(Cl)cc1NC(=S)N1CCC(c2ccc(C)cc2)C1 (stereo not drawn) | 1 | -7 | 23* | -2 | 2 | -2 | 3 | 1
C(#CC1=CCCCC1)CNCc1ccccc1 | . | . | 2 | -1 | 2 | 1 | . | .
NC(=O)c1cc[n+](CC2=C(C(=O)O)N3C(=O)[C@@H](NC(=O)C(c4ccccc4)S(=O)(=O)[O-])[C@H]3SC2)cc1 (stereo partly drawn) | -3 | -2 | . | . | . | . | . | .
O=C(NCCCN1CCOCC1)C(=O)NCc1ccc(Cl)cc1 | 2 | 0 | 13* | -1 | 0 | 1 | 7 | 3
CCN(CC)C(=S)NC(=O)c1ccc(F)cc1 | 8 | -6 | 27* | 2 | 1 | -1 | 3 | 4
O=C(/C=C/c1cccc(Br)c1)N1CCN(c2ccccn2)CC1 | -1 | 0 | 14* | -3 | 4 | 35* | 4 | 3
Cc1ccc(C2CCC3(CCC(=O)N3CCO)CC2)cc1 (stereo not drawn) | . | . | 2 | 3 | -3 | 2 | . | .
CC1CCC(NCc2ccco2)CC1 (stereo not drawn) | -2 | -1 | 18* | 1 | -1 | 2 | 0 | 6
O=C(Nc1ccc2c(c1)Cc1ccccc1-2)NC1CCCCN(Cc2cccc(Cl)c2)C1=O (stereo not drawn) | . | . | 1 | 4 | -3 | -1 | . | .
COc1ccccc1NC(=O)CN1CCN(CC(=O)Nc2ccc3c(c2)OCO3)CC1 | 5 | -7 | 4 | -3 | 1 | 2 | . | .
COc1ccc(OCc2nnc(SCC(=O)NC3CCCCC3)o2)cc1 | -2 | . | -3 | 1 | 2 | 1 | . | .
CC(=O)CC[C@@H]1CC[C@]2(CCCN(S(=O)(=O)c3ccccc3)C2)O1 | . | . | -5 | 1 | -3 | -3 | . | .
NS(=O)(=O)c1ccc(NC(CNS(=O)(=O)c2ccccc2)c2ccccc2)cc1 (stereo not drawn) | -3 | -11 | 14* | 2 | 2 | 19 | 3 | 1
CCOc1ccc(NC(=O)NN2C(C)CCCC2C)cc1 (stereo not drawn) | 0 | . | 102* | 5 | -8 | -4 | 7 | 0
CC(C)[C@H](NS(=O)(=O)c1ccc2c(c1)OCCO2)C(=O)OCC(=O)Nc1ccccc1 | 1 | -3 | 19* | 9 | 3 | 28* | 9 | 1
O=S(=O)(Nc1nc2ccccc2nc1NCc1ccco1)c1ccc(Cl)cc1 | 10 | 7 | 5 | 1 | 10 | 0 | . | .
Cc1ccc(/C=N/NC(=O)NC2CCCCC2)o1 | 4 | 4 | -3 | -4 | 3 | 1 | . | .
Cc1nccn1-c1ccc(NC(=O)[C@@H](Cc2ccccc2)NC(=O)[C@H]2O[C@@H](n3ccc(=O)[nH]c3=O)[C@H](O)[C@@H]2O)cc1 | . | . | 0 | 1 | -6 | -1 | . | .
CCOc1cc(N2CCOCC2)c(OCC)cc1NC(=O)COC(=O)c1cc(C)oc1C | -2 | -6 | 15* | -6 | 1 | 4 | 13 | 3
C[C@@H]1CN([C@@H](C)CO)C(=O)CCCn2nncc2CO[C@@H]1CN(C)C(=O)OCc1ccccc1 | -7 | . | 5 | 1 | 16 | 4 | . | .
Cc1cc(NC(=O)CSc2nnc(-c3ccncc3)n2C)n(-c2ccccc2)n1 | -1 | -5 | 7 | 0 | -1 | 0 | . | .
Cc1cc(C=O)c(C)n1-c1cc(C(=O)O)cc(C(=O)O)c1 | 5 | -7 | 14* | 13 | 6 | 49* | 39* | 11
Cc1sc2nc(COC(=O)CNC(=O)c3cc(F)ccc3F)[nH]c(=O)c2c1C | . | . | -1 | 2 | 3 | 1 | . | .
SMILES | ABHD5-PLIN5 inh | RBBP9 inhibitor | MBD2 DNA inh | LEDGF integ inh | PRMT1 inh | UHRF1 MBD2 ctr | UHRF1 DNA bind | MBD2 confirm
Nn1c(SCC(=O)NC2CCCCC2)nnc1-c1n[nH]c2c1CCC2 | . | . | 0 | 3 | 7 | 7 | . | .
Cc1nc(SCC(=O)N2CCCCC2)c2c(C)c(C)sc2n1 | 3 | . | 1 | -2 | 1 | -2 | . | .
CC(=O)Nc1nc2ncccn2c1-c1ccc(C)cc1 | . | . | -2 | 4 | -2 | -1 | . | .
CC(C)(C)OC(=O)NCc1cc(F)ccc1/C=C/S(=O)(=O)NCc1ccccc1 | . | . | -1 | 0 | 6 | -2 | . | .
COC(=O)[C@@]1(C(C)C)N=C(c2cc(OC)c(OC)c(OC)c2)[C@]2(O1)C(=O)N(Cc1cn(Cc3ccccc3)nn1)c1ccc(F)cc12 | . | . | 14* | -3 | 4 | 16 | 12 | 6
CN(C)C(=S)Nc1ccc([N+](=O)[O-])cc1 | -7 | -2 | -5 | 2 | -3 | -4 | . | .
c1ccc(Oc2ncnc3ccccc23)cc1 | -4 | . | 21* | -6 | 6 | 0 | 2 | 2
CCOc1ccc(/C=N/n2c(-c3n[nH]c4c3CCC4)n[nH]c2=S)cc1 | . | . | 1 | -3 | 4 | -7 | . | .
C[C@H](O)[C@@H]1C(=O)N2CCc3c([nH]c4cccc(-c5ccccc5)c34)[C@@H]2C[C@@H]1N(C)C(=O)OCc1ccccc1 | . | . | 2 | 2 | -3 | -1 | . | .
Cc1ccc(NC(=O)CC2C(=O)OCC3CCCCN32)cc1Cl (stereo not drawn) | 0 | -2 | 6 | 1 | 14 | 3 | . | .
COC(=O)N1Cc2ccnnc2CC1c1ccccc1-c1ccc(OC)cc1 (stereo not drawn) | . | . | -3 | -3 | 5 | 0 | . | .
Cc1cc(C)n(C(=O)/C(C#N)=C/N(C)C)n1 | 9 | -4 | 39* | 2 | 6 | 5 | 4 | 5
Cc1ccc2cccc(OCC(=O)Nc3cccc(S(=O)(=O)N4CCCC4)c3)c2n1 | 0 | . | 17* | -3 | 5 | 19 | -2 | 2
COCCNc1ncnc2c1ncn2[C@H]1CN(Cc2ccco2)C[C@@H](CO)O1 | 8 | . | 24* | -2 | -4 | 0 | 7 | 2
CC(=O)OC[C@@H]1CN(Cc2ccccc2)C[C@H](n2ccc3c(N)ncnc32)O1 | 3 | . | 36* | 0 | -3 | 1 | 11 | 2
Cc1ccccc1CC1(CO)CCCN(C(=O)CCN2CCCO2)C1 (stereo not drawn) | -6 | . | 16* | 5 | -8 | 2 | 4 | 3
